Values belong to the compound of their own block, whether it stands above or below them. Activity calls are given as the source filed them. The rule behind the calls is not given here.
What was measured:
[1] = biological target: Amyloid-beta precursor protein (Homo sapiens) (UniProt P05067); assay: Inhibition of amyloid beta (1 to 42) (unknown origin) self-aggregation at 10 uM after 24 hrs by ESI-IT-MS analysis
Procedure, shortened: (§1)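 Aβ42 incubated 24 h at 30 °C with or without inhibitor; monomer (Aβ42m) and oxidized monomer (Aβ42m Ox) quantified by mass spectrometry with reserpine as internal standard. Residual monomer expressed versus t0 control; oxidized monomer expressed as fold over 24 h control. Test levels 2, 10 and 50 μM.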

[2] = system: T67; assay: Pro-oxidant activity in human T67 cells assessed as induction of mitochondrial ROS generation after 4 hrs by MitoSOX Red probe based fluorescence assay; format: functional, cell-based
Procedure, shortened: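 T67 cells treated 4 h with compound at 1–10 μM; mitochondrial superoxide read by MitoSOX Red fluorescence. Antimycin A (10 μM) as positive control. n = 8; one-way ANOVA with Dunnett's test versus untreated control.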

[3] = system: neuronal; assay: Neuroprotective activity against human amyloid beta (1 to 42)-induced neuronal cell death in rat mixed cortical neurons assessed as decrease in number of dead neurons up to 25 uM incubated for 72 hrs by trypan blue dye based phase contrast microscopic analysis
Procedure, shortened: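 Rat mixed cortical cultures exposed to Aβ42 oligomers preformed by 72 h incubation, with compound added separately; 72 h exposure. Trypan blue–stained dead neurons counted in three random fields/well; means ± SEM of nine determinations.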

[4] = biological target: Amyloid-beta precursor protein (Homo sapiens) (UniProt P05067); assay: Inhibition of amyloid beta (1 to 42) (unknown origin) self-aggregation assessed as residual amyloid beta 42 monomer level at 2 uM after 24 hrs by ESI-IT-MS analysis; procedure, shortened: as §1
[5] = biological target: Amyloid-beta precursor protein (Homo sapiens) (UniProt P05067); assay: Inhibition of amyloid beta (1 to 42) (unknown origin) self-aggregation assessed as increase in oxidized amyloid beta 42 monomer level at 2 uM after 24 hrs by ESI-IT-MS analysis relative to control; procedure, shortened: as §1
[6] = biological target: Amyloid-beta precursor protein (Homo sapiens) (UniProt P05067); assay: Inhibition of amyloid beta (1 to 42) (unknown origin) self-aggregation at 2 uM after 24 hrs by ESI-IT-MS analysis; procedure, shortened: as §1
[7] = biological target: Amyloid-beta precursor protein (Homo sapiens) (UniProt P05067); assay: Inhibition of amyloid beta (1 to 42) (unknown origin) self-aggregation assessed as increase in oxidized amyloid beta 42 monomer level after 24 hrs by ESI-IT-MS analysis; procedure, shortened: as §1
[8] = biological target: Amyloid-beta precursor protein (Homo sapiens) (UniProt P05067); assay: Neuroprotective activity against amyloid beta (1 to 42) (unknown origin)-induced neuronal cell death in rat mixed cortical neurons assessed as number of dead neurons at 5 uM incubated for 72 hrs by trypan blue dye based phase contrast microscopic analysis (reference value: 71.7 +/- 3.1)
Procedure, shortened: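 100 μM Aβ42 preincubated 72 h alone or with 5-fold molar excess of inhibitor, then added to rat mixed cortical cultures for a further 72 h (final inhibitor 5 μM). Dead neurons stained with Trypan blue, counted in three random microscopic fields/well; means ± SEM of nine determinations.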

[9] = biological target: Amyloid-beta precursor protein (Homo sapiens) (UniProt P05067); assay: Inhibition of amyloid beta (1 to 42) (unknown origin) self-aggregation assessed as increase in oxidized amyloid beta 42 monomer level at 50 uM after 24 hrs by ESI-IT-MS analysis relative to control; procedure, shortened: as §1
[10] = biological target: Amyloid-beta precursor protein (Homo sapiens) (UniProt P05067); assay: Inhibition of amyloid beta (1 to 42) (unknown origin) self-aggregation assessed as increase in oxidized amyloid beta 42 monomer level at 10 uM after 24 hrs by ESI-IT-MS analysis relative to control; procedure, shortened: as §1
[11] = species on record: Rattus norvegicus; assay: Neurotoxicity in rat mixed cortical neurons assessed as neuronal cell death up to 50 uM after 48 hrs by trypan blue dye based phase contrast microscopic analysis; format: toxicity, organism-based; settings: cortical neurone
Procedure, shortened: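 Mixed rat cortical cell cultures exposed to compound at 0.25−50 μM for 48 h; dead neurons stained with Trypan blue and counted microscopically to quantify neuronal damage.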

[12] = biological target: Amyloid-beta precursor protein (Homo sapiens) (UniProt P05067); assay: Inhibition of amyloid beta (1 to 42) (unknown origin) self-aggregation assessed as residual amyloid beta 42 monomer level at 10 uM after 24 hrs by ESI-IT-MS analysis; procedure, shortened: as §1
[13] = biological target: Amyloid-beta precursor protein (Homo sapiens) (UniProt P05067); assay: Inhibition of amyloid beta (1 to 42) (unknown origin) self-aggregation assessed as residual amyloid beta 42 monomer level at 50 uM after 24 hrs by ESI-IT-MS analysis; procedure, shortened: as §1
[14] = biological target: Amyloid-beta precursor protein (Homo sapiens) (UniProt P05067); assay: Inhibition of amyloid beta (1 to 42) (unknown origin) self-aggregation at 50 uM after 24 hrs by ESI-IT-MS analysis; procedure, shortened: as §1
[15] = system: T67; assay: Antioxidant activity in human T67 cells assessed as decrease in TBHP-induced ROS generation at 10 uM pretreated for 4 hrs followed by TBPH addition for 30 mins by DCFDA dye based fluorescence assay; format: functional, cell-based

Amyloid-beta precursor protein (Homo sapiens), sequence (P05067 whole entry): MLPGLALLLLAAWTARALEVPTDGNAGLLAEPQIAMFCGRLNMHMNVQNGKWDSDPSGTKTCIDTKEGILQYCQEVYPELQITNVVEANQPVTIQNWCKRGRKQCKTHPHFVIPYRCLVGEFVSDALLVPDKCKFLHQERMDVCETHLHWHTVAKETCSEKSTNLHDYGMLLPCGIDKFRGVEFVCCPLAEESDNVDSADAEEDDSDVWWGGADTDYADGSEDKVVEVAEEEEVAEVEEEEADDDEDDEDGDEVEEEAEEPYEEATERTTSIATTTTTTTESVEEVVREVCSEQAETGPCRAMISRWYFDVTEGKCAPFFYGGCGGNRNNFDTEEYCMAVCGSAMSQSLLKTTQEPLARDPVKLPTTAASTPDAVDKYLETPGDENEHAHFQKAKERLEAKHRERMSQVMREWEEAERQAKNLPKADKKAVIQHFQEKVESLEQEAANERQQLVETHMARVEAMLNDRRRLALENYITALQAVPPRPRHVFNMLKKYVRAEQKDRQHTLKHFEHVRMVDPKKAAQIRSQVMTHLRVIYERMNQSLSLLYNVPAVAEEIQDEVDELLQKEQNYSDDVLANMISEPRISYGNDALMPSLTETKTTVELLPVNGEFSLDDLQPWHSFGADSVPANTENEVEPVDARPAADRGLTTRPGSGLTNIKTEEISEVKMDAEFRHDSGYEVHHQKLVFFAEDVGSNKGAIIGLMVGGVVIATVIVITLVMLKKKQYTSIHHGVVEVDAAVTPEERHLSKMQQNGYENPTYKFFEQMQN

SMILES: NCCCNCCCCNCCCNC(=O)CCC(=O)N1C/C(=C/c2cccc(O)c2)C(=O)/C(=C/c2cccc(O)c2)C1
inhibition [1]: < 10%

SMILES: NCCCNCCCCNCCCNC(=O)CCC(=O)N1C/C(=C\c2ccccc2)C(=O)/C(=C/c2ccccc2)C1
inhibition [1]: < 10%

SMILES: NCCCNCCCCNCCCNC(=O)CCC(=O)N1C/C(=C/c2ccc(O)c(O)c2)C(=O)/C(=C/c2ccc(O)c(O)c2)C1.O=C(O)C(F)(F)F
Activity [2]: Dose-dependent effect
Activity [3]: Active
Activity [4]: 27%
fold change (FC) [5]: 1.46
inhibition [6]: 12%
inhibition [7]: Dose-dependent effect
Activity [8]: 46.5
fold change (FC) [9]: 2.79
fold change (FC) [10]: 2.14
Activity [11]: Non-Toxic
Activity [12]: 53%

SMILES: Cl.O=C1/C(=C/c2ccc(O)c(O)c2)CNC/C1=C\c1ccc(O)c(O)c1
inhibition [7]: Dose-dependent effect
Activity [13]: 61.9%
fold change (FC) [9]: 2.56
Activity [11]: Non-Toxic
inhibition [14]: 54.1%
Activity [12]: 20.5%

Second part, led by results:

inhibition [1]: < 10%
SMILES: NCCCNCCCCNCCCNC(=O)CCC(=O)N1C/C(=C\c2ccc(O)cc2)C(=O)/C(=C/c2ccc(O)cc2)C1
Activity [2]: Dose-dependent effect

inhibition [1]: < 10%
SMILES: COc1cc(/C=C2\CN(C(=O)CCC(=O)NCCCNCCCCNCCCN)C/C(=C\c3ccc(O)c(OC)c3)C2=O)ccc1O
Activity [15]: Active

inhibition [1]: < 10%
SMILES: COc1ccc(/C=C2/CN(C(=O)CCC(=O)NCCCNCCCCNCCCN)C/C(=C\c3ccc(OC)c(OC)c3)C2=O)cc1OC
